The source of these data is publication PMC2860721 (Journal of medicinal chemistry, 2010).

SMILES strings stand for the structures. Converted amounts (≈) assume the structure as drawn.

The subject of experiment [1] is HIV. To be noted: cited from earlier work.
In experiment [2] the test system is HIV. The note with it: cited from earlier work. This is another data set of the same source.
A further experiment has as its system mock-infected MT-2 cells. The experiment in a line: Compound toxicity by XTT in mock-infected MT-2 cells. The format is cell-based. To be noted: Homo sapiens, MT2, read-out: IC50 (concentration that inhibits mock-infected cell growth by 50%). On the technique in general: Tetrazolium assays rely on reduction of a dye to a coloured formazan, in cell work by metabolically active cells.

Another experiment relates to HIV-1NL4-3. Briefly: HIV-1NL4-3 replication inhibition assay in MT-4 lymphocytes. The format is cell-based. The note with it: HIV-1NL4-3 infected MT-4 lymphocytes. The method, boiled down:
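MT-4 cells infected with HIV-1 NL4-3 or NL4-3 variants at MOI 0.01. Culture supernatants collected on day 4 post-infection. Viral replication read out by p24 antigen capture ELISA.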

Broadly, the EC50 is the midpoint of the concentration-response curve. Turning to `C=C(C)C1CCC2(C(=O)O)CCC3(C)C(CCC4C5(C)CCC(OC(=O)C(C)(C)CC(=O)O)C(C)(C)C5CCC43C)C12` (centres unmarked) [3-O-(2′,2′-dimethylsuccinyl) BA], the EC50 with HIV [1] is 2.7 µM. Regarding `CC1(C)C=C2[C@H]3CC[C@@H]4[C@@]5(C)CCC(=O)C(C)(C)[C@@H]5CC[C@@]4(C)[C@]3(C)CC[C@@]2(C(=O)O)CC1` [Compound 3, moronic acid], the “EC50 (anti-HIV activity)” value in the experiment with HIV [2] is 0.1 µg/mL (≈ 0.22 µM).

For the compound `C=C(C)[C@@H]1CC[C@]2(C(=O)O)CC[C@]3(C)[C@H](CC[C@@H]4[C@@]5(C)CC[C@H](OC(=O)C[C@H](C)C(=O)O)C(C)(C)[C@@H]5CC[C@]43C)[C@@H]12` [Compound 10, 3β-O-(3′S-Methylsuccinyl)-betulinic acid], the IC50 with mock-infected MT-2 cells is 32.8 µM.

Take `C=C(C)[C@@H]1CC[C@]2(C(=O)O)CC[C@]3(C)[C@H](CC[C@@H]4[C@@]5(C)CC[C@H](OC(=O)C[C@](C)(CC)C(=O)O)C(C)(C)[C@@H]5CC[C@]43C)[C@@H]12` [Compound 12a, 3β-O-(3′S-Ethylmethylsuccinyl)-betulinic acid]: in the experiment on HIV-1NL4-3, the antiviral activity result is given as “active”. The same measure, in the same setting: in the case of `C=C(C)[C@@H]1CC[C@]2(C(=O)O)CC[C@]3(C)[C@H](CC[C@@H]4[C@@]5(C)CC[C@H](OC(=O)C[C@@](C)(CC)C(=O)O)C(C)(C)[C@@H]5CC[C@]43C)[C@@H]12` [Compound 12b, 3β-O-(3′R-Ethylmethylsuccinyl)-betulinic acid] it was “no antiviral activity”.
